Peptide text beside a SMILES is read from it.

Common to all, as to format: functional
Assay [1] is described as follows: Relative potency expressed in percent to that of neurotensin was measured using guinea pig atria. The gist of the method: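 Both atria dissected free of ventricles, fat and blood; beating spontaneously under 0.5 g resting tension in 15-mL baths of oxygenated Krebs at 30 °C. Equilibrated 45–60 min before peptide exposure. Contractile force recorded isometrically via force-displacement transducer.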

Assay [2] can be described thus: Relative potency expressed in percent to that of neurotensin was measured using perfused rat heart assay. The gist of the method:
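Male albino Wistar rats heparinized i.p. (2.5 mg/rat), then killed. Hearts perfused with filtered, oxygenated Krebs at 37 °C by peristaltic pump, flow raised over 5 min to 8 mL/min (perfusion pressure 70–90 mmHg). Stabilized 30 min before peptide infusion. Read-out: change in perfusion pressure via aortic-cannula side-arm transducer.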

Assay [3] is described as follows: Relative potency expressed in percent to that of neurotensin was measured using rat stomach strips assay.

For `CC[C@H](C)[C@H](NC(=O)[C@H](Cc1ccc(O)cc1)NC(=O)[C@@H]1CCCN1C(=O)[C@@H](C)NC(=O)[C@H](CCCN=C(N)N)NC(=O)[C@@H]1CCCN1C(=O)[C@H](CCCCN)NC(=O)[C@H](CC(N)=O)NC(=O)[C@H](CCC(=O)O)NC(=O)[C@H](Cc1ccc(O)cc1)NC(=O)[C@H](CC(C)C)NC(=O)[C@@H]1CCC(=O)N1)C(=O)N[C@@H](CC(C)C)C(=O)O`, the Relative potency in assay [1] stood at 2.6%; in assay [2] it was 0.3%; in assay [3], 1.5%.
For `CC[C@H](C)[C@H](NC(=O)[C@H](Cc1ccc(O)cc1)NC(=O)[C@@H]1CCCN1C(=O)[C@H](CCCNC(=N)N)NC(=O)[C@@H](N)CCCNC(=N)N)C(=O)N[C@@H](CC(C)C)C(=O)O`, in that order: 52%, 102% and 69%.
In the same order, the values of `CC[C@H](C)[C@H](NC(=O)[C@H](Cc1ccc(O)cc1)NC(=O)CNC(=O)[C@H](CCCN=C(N)N)NC(=O)[C@H](CCCN=C(N)N)NC(=O)[C@@H]1CCCN1C(=O)[C@H](CCCCN)NC(=O)[C@H](CC(N)=O)NC(=O)[C@H](CCC(=O)O)NC(=O)[C@H](Cc1ccc(O)cc1)NC(=O)[C@H](CC(C)C)NC(=O)[C@@H]1CCC(=O)N1)C(=O)N[C@@H](CC(C)C)C(=O)O` are around 0.01%, below 0.01% and around 0.01%.
For `CC[C@H](C)[C@H](NC(=O)[C@H](Cc1ccc(O)cc1)NC(=O)[C@@H]1CCCN1C(=O)[C@H](CCCN=C(N)N)NC(=O)[C@H](CCCN=C(N)N)NC(=O)[C@@H]1CCCN1C(=O)[C@H](CCCCN)NC(=O)[C@H](CC(N)=O)NC(=O)[C@H](CCC(=O)O)NC(=O)[C@H](Cc1ccc(O)cc1)NC(=O)[C@@H](N)CC(C)C)C(=O)N[C@@H](CC(C)C)C(=O)O`, in that order: 94%, 87% and 90%.
On to `CC[C@H](C)[C@H](NC(=O)[C@H](Cc1ccc(O)cc1)NC(=O)[C@@H]1CCCN1C(=O)[C@H](CCCN=C(N)N)NC(=O)[C@H](CCCN=C(N)N)NC(=O)[C@@H]1CCCN1C(=O)[C@H](CCCCN)NC(=O)[C@H](CC(N)=O)NC(=O)[C@H](CCC(=O)O)NC(=O)[C@H](Cc1ccc(O)cc1)NC(=O)[C@H](CC(C)C)NC(=O)[C@@H]1CCC(=O)N1)C(=O)O`, for which the Relative potency in assay [1] came out at 0.09%; in assay [2], 0.03%; in assay [3], 0.65%.
Take `CC[C@H](C)[C@H](NC(=O)[C@H](C)NC(=O)[C@@H]1CCCN1C(=O)[C@H](CCCN=C(N)N)NC(=O)[C@H](CCCN=C(N)N)NC(=O)[C@@H]1CCCN1C(=O)[C@H](CCCCN)NC(=O)[C@H](CC(N)=O)NC(=O)[C@H](CCC(=O)O)NC(=O)[C@H](Cc1ccc(O)cc1)NC(=O)[C@H](CC(C)C)NC(=O)[C@@H]1CCC(=O)N1)C(=O)N[C@@H](CC(C)C)C(=O)O`: the figures for the Relative potency in assay [1], in assay [2] and in assay [3] were below 0.01%, 0.01% and 0.01%, respectively.
In the case of `CC[C@H](C)[C@H](NC(=O)[C@@H](Cc1c[nH]c2ccccc12)NC(=O)[C@@H]1CCCN1C(=O)[C@H](CCCN=C(N)N)NC(=O)[C@H](CCCN=C(N)N)NC(=O)[C@@H]1CCCN1C(=O)[C@H](CCCCN)NC(=O)[C@H](CC(N)=O)NC(=O)[C@H](CCC(=O)O)NC(=O)[C@H](Cc1ccc(O)cc1)NC(=O)[C@H](CC(C)C)NC(=O)[C@@H]1CCC(=O)N1)C(=O)N[C@@H](CC(C)C)C(=O)O`, the Relative potency worked out at 0.01% in assay [1], 0.1% in assay [2] and 0.64% in assay [3].
For `CC(C)C[C@H](NC(=O)[C@@H]1CCC(=O)N1)C(=O)N[C@@H](Cc1ccc(O)cc1)C(=O)N[C@@H](CCC(=O)O)C(=O)N[C@@H](CC(N)=O)C(=O)N[C@@H](CCCCN)C(=O)N1CCC[C@H]1C(=O)N[C@@H](CCCN=C(N)N)C(=O)N[C@@H](CCCN=C(N)N)C(=O)N1CCC[C@H]1C(=O)O`, in that order: 0%, 0% and 0%.
For `CC[C@H](C)[C@H](NC(=O)[C@H](Cc1c[nH]c2ccccc12)NC(=O)[C@@H]1CCCN1C(=O)[C@H](CCCN=C(N)N)NC(=O)[C@H](CCCN=C(N)N)NC(=O)[C@@H]1CCCN1C(=O)[C@H](CCCCN)NC(=O)[C@H](CC(N)=O)NC(=O)[C@H](CCC(=O)O)NC(=O)[C@H](Cc1ccc(O)cc1)NC(=O)[C@H](CC(C)C)NC(=O)[C@@H]1CCC(=O)N1)C(=O)N[C@@H](CC(C)C)C(=O)O`, in that order: 3.2%, 102% and 130%.
In the same order, the values of `CC[C@H](C)[C@H](NC(=O)[C@H](Cc1ccccc1)NC(=O)[C@@H]1CCCN1C(=O)[C@H](CCCN=C(N)N)NC(=O)[C@H](CCCN=C(N)N)NC(=O)[C@@H]1CCCN1C(=O)[C@H](CCCCN)NC(=O)[C@H](CC(N)=O)NC(=O)[C@H](CCC(=O)O)NC(=O)[C@H](Cc1ccc(O)cc1)NC(=O)[C@H](CC(C)C)NC(=O)[C@@H]1CCC(=O)N1)C(=O)N[C@@H](CC(C)C)C(=O)O` are 15%, 1.4% and 16%.
For the molecule `CC(C)C[C@H](NC(=O)[C@@H]1CCC(=O)N1)C(=O)N[C@@H](Cc1ccc(O)cc1)C(=O)N[C@@H](CCC(=O)O)C(=O)N[C@@H](CC(N)=O)C(=O)N[C@@H](CCCCN)C(=O)N1CCC[C@H]1C(=O)N[C@@H](CCCN=C(N)N)C(=O)N[C@@H](CCCN=C(N)N)C(=O)N1CCC[C@H]1C(=O)N[C@@H](Cc1ccc(O)cc1)C(=O)O`, the Relative potency in assay [1], in assay [2] and in assay [3] was below 0.01% in each case.
On to `CC[C@H](C)[C@H](NC(=O)[C@H](Cc1ccc(O)cc1)NC(=O)[C@@H]1CCCN1C(=O)[C@H](CCCN=C(N)N)NC(=O)[C@H](CCCN=C(N)N)NC(=O)[C@@H]1CCCN1C(=O)[C@@H](N)CCCCN)C(=O)N[C@@H](CC(C)C)C(=O)O`, for which the figures for the Relative potency in assay [1], in assay [2] and in assay [3] were 73%, 84% and 78%, respectively.
In the same order, the values of `CC[C@H](C)[C@H](NC(=O)[C@@H](Cc1ccccc1)NC(=O)[C@@H]1CCCN1C(=O)[C@H](CCCN=C(N)N)NC(=O)[C@H](CCCN=C(N)N)NC(=O)[C@@H]1CCCN1C(=O)[C@H](CCCCN)NC(=O)[C@H](CC(N)=O)NC(=O)[C@H](CCC(=O)O)NC(=O)[C@H](Cc1ccc(O)cc1)NC(=O)[C@H](CC(C)C)NC(=O)[C@@H]1CCC(=O)N1)C(=O)N[C@@H](CC(C)C)C(=O)O` are around 0.01%, below 0.01% and around 0.02%.
In the same order, the values of `CC[C@H](C)[C@H](NC(=O)[C@H](CC(C)C)NC(=O)[C@@H]1CCCN1C(=O)[C@H](CCCN=C(N)N)NC(=O)[C@H](CCCN=C(N)N)NC(=O)[C@@H]1CCCN1C(=O)[C@H](CCCCN)NC(=O)[C@H](CC(N)=O)NC(=O)[C@H](CCC(=O)O)NC(=O)[C@H](Cc1ccc(O)cc1)NC(=O)[C@H](CC(C)C)NC(=O)[C@@H]1CCC(=O)N1)C(=O)N[C@@H](CC(C)C)C(=O)O` are below 0.01%, 0.01% and around 0.03%.
In the same order, the values of `CC[C@H](C)[C@H](NC(=O)[C@H](Cc1ccc(O)cc1)NC(=O)[C@@H]1CCCN1C(=O)[C@@H](N)CCCN=C(N)N)C(=O)N[C@@H](CC(C)C)C(=O)O` are 1.3%, 1.6% and 11%.
Take `CC[C@H](C)[C@H](NC(=O)[C@H](Cc1ccc(O)cc1)NC(=O)[C@@H]1CCCN1)C(=O)N[C@@H](CC(C)C)C(=O)O` (H-PYIL-OH): the Relative potency in assay [1], in assay [2] and in assay [3] was 0% each time.
On to H-ENKPRRPYIL-OH, for which the Relative potency is reported as 99% in assay [1], 92% in assay [2] and 85% in assay [3].
In the same order, the values of H-PRRPYIL-OH are 49%, 59% and 65%.
In the same order, the values of H-YENKPRRPYIL-OH are 84%, 85% and 90%.

Source of the values: ChEMBL document CHEMBL1121808 (1981).
